Bioassay records as filed in PubChem BioAssay.
SUMO1 PPI mod: modulators of SUMO1 protein-protein interactions, primary screen, biochemical, uHTS. inhibition, % at 20 µM. actives 0.33% (n = 360,000). Small ubiquitin-related modifier 1 (Homo sapiens), P63165. SUMO1 binding to a labelled peptide, TR-FRET, 1 h; in the data active = inhibition above about 37%
Target sequence (P63165 whole entry, looked up): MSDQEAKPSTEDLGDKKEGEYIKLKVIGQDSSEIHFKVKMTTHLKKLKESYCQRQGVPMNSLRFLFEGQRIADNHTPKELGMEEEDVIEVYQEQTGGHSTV
DNMT1 block: human DNMT1 methyltransferase inhibitors, primary screen, biochemical, molecular beacon, fluorescence, HinP1I cleavage, uHTS. actives 0.83% (n = 360,000). inhibition (reported as % activation of signal), % at 10 µM; in the data active = inhibition above about 50%
STEP block: STEP phosphatase inhibitors, primary screen, biochemical, fluorescence intensity, uHTS. actives 0.25% (n = 360,000). AID 588621, 2011. inhibition, % at 20 µM. recombinant STEP, OMFP fluorogenic substrate;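 active = inhibition at 20 µM, scaled per plate between control wells, above about 37%, limit read from the data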
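material = STEP tyrosine phosphatase | reagent = fluorogenic phosphatase substrate OMFP at 25 µM final | doses = single compound dose of 20 µM, 1% DMSO final | schedule = 20 min reaction, room temperature, in the dark | measured by = fluorescence, 480/540 nm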
Scp1 inh: Scp-1 phosphatase inhibitors, primary screen, biochemical, colorimetric, uHTS; Carboxy-terminal domain RNA polymerase II polypeptide A small phosphatase 1 (Homo …; Recombinant Scp1, phosphopeptide, malachite green phosphate absorbance; inhibition, % at 20 µM; actives 0.88% (n = 340,000);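 active = inhibition above about 50% at 20 µM, limit read from the data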
Target sequence (Q9GZU7 76-261 limits assumed): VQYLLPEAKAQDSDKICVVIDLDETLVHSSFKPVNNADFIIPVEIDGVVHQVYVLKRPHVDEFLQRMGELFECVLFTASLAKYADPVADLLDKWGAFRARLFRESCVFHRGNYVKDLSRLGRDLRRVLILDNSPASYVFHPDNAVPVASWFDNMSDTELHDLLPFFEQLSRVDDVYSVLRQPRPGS
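Test system: SCP-1 catalytic domain; Buffer or medium: Acidic Tris acetate buffer with magnesium and detergent; Also added: Phosphorylated 17-residue peptide substrate; Compound: single 20 µM dose, 1% DMSO; Schedule: enzyme reaction 45 min at room temperature, colour 5 min, stabilisation 30 min; Signal: Phosphate-binding colour reagent, absorbance read at 630 nm.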
LMPTP block: LMPTP phosphatase inhibitors, primary screen, biochemical, fluorescence intensity, uHTS; Low molecular weight phosphotyrosine protein phosphatase (Homo sapiens), P24666; recombinant LMPTP-A, OMFP fluorogenic substrate; inhibition, % at 20 µM; actives 0.22% (n = 360,000);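 active = compounds that cut the enzyme signal by at least half of the control window in the single-dose screen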
Target sequence (P24666 whole entry, looked up): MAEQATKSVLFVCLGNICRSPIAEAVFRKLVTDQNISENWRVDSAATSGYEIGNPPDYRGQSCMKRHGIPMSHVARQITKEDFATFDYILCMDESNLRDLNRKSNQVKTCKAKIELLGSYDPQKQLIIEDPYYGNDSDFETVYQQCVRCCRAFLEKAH
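Test system: LMPTP-A phosphatase enzyme. Amount: LMPTP-A at 0.625 nM final in the reaction. Reagent: OMFP substrate, 400 µM final. Times: 50 min at room temperature. Signal: endpoint fluorescence intensity from OMFP dephosphorylation. Read-out basis: % inhibition. Benchmarks: no-enzyme and uninhibited controls.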
Beacon interf DR: spectral interference with molecular beacon fluorescence, dose response, artefact control for DNMT1 inhibitor project, biochemical, fluorescent molecular beacon. shares compounds with DNMT1 block. spectral interference counter-screen. IC50, µM. 200 tested, under 10 active; call rule not given here
DNMT1 inh conf: DNMT1 methyltransferase inhibitor retest, confirmation, biochemical, molecular beacon, fluorescence, single concentration; shares compounds with DNMT1 block; DNMT1 molecular beacon HinP1I cleavage; inhibition, % at 10 µM; actives 8% (n = 2,300);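 active = average inhibition of at least 30% in the single-concentration confirmation test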
DNMT1 interf: counter-screen for DNMT1 inhibitors: spectral interference; shares compounds with DNMT1 block; DNMT1 molecular beacon spectral interference counterscreen, fluorescence 485/520; AID 602387; actives 1% (n = 2,300); activation (fluorescence interference), % at 10 µM;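 active = activation of at least 30% at 10 µM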;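 note: DNMT1 catalytic domain with a HinP1I cleavage step and a FAM/dabcyl DNA beacon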
Large screens that a line does not name were inactive (follow-up assays come after a bar, where shown). Shown are actives, neighbours in structure and some others; about 1.7% of the full set was active somewhere.

O=C(N/N=C/c1ccc([N+](=O)[O-])cc1)c1cccnc1	none
CC(=O)NCCNc1nc(NCc2cccs2)nc2ccsc12	none (no result: Scp1 inh)
COc1cccc(NC(=O)CN(C)C(=O)c2cc3c(s2)CCC(C)C3)c1 (centres undefined)	none
CC1(Br)C(Sc2ccccc2[N+](=O)[O-])=Nc2ccccc21 (centres undefined)	none (no result: DNMT1 block, STEP block, Scp1 inh)
CC(=O)Nc1ccc(S(=O)(=O)NCC(CCC(=O)O)C(F)(F)F)cc1 (centres undefined)	DNMT1 block 60 | DNMT1 inh conf inactive | DNMT1 interf inactive
COc1ccc2nc(C)cc(SCC(=O)Nc3c(C)cc(C)cc3C)c2c1	DNMT1 block 55 | DNMT1 inh conf inactive | DNMT1 interf inactive
CCN(CC(=O)Nc1c(F)cccc1F)C(=O)CN1C(=O)NC2(CCCC2)C1=O	none
COc1ccc(-c2noc(CCC(=O)N3CCC(c4cc(C)ccc4C)CC3)n2)cc1	none | DNMT1 inh conf inactive | DNMT1 interf inactive
COc1ccc2oc(C(=O)Nc3ccc(N4CCOCC4)cc3)c(C)c2c1	DNMT1 block 51 | DNMT1 inh conf inactive | DNMT1 interf inactive
CC1Cc2cc(/C=C3/SC(=S)NC3=O)ccc2O1 (centres undefined)	none
O=C(N=Nc1c(O)[nH]c2ccc(Br)cc12)c1cc(-c2cccs2)nc2ccccc12	DNMT1 block 65 | DNMT1 inh conf inactive | DNMT1 interf inactive
Cc1cc2c([nH]c3ccccc32)c(C)n1	none
O=C(CSc1ccc(S(=O)(=O)N2CCOCC2)cn1)Nc1ccc(F)c(F)c1	none
CCNc1ccc(Br)cc(C(=O)/C=C/c2ccc(Cl)cc2Cl)c1=O	DNMT1 block 70 | DNMT1 inh conf inactive | DNMT1 interf inactive
Cc1ccc(NC(=O)CN(C)S(=O)(=O)c2ccc3c(c2)n(C)c(=O)c(=O)n3C)c(C)c1	none
CCN(CC)c1ccc2cc(-c3nnc(-c4ccncc4)o3)c(=O)oc2c1	DNMT1 block 136 | DNMT1 inh conf 88 | DNMT1 interf 61
O=[N+]([O-])c1ccc(COc2cccc(CNc3ccc(Br)cc3)c2)cc1	DNMT1 block 70.7 | DNMT1 inh conf inactive | DNMT1 interf inactive
O=C(CCNS(=O)(=O)c1ccccc1C(F)(F)F)N1CCCCCCC1	DNMT1 block 52.5 | DNMT1 inh conf inactive | DNMT1 interf inactive
COc1ccc(-c2noc3c2-c2nc(-c4c(F)cccc4F)sc2CC3)cc1	none
C=CCN(C(=O)c1csnn1)C(C(=O)NCc1ccc(F)cc1)c1ccccc1F (centres undefined)	DNMT1 block 54 | DNMT1 inh conf inactive | DNMT1 interf inactive
COc1cc2oc(=O)cc(-c3ccc(-c4ccc(OC(F)(F)F)cc4)cc3)c2c(OC)c1OC	DNMT1 block 61 | DNMT1 inh conf inactive | DNMT1 interf inactive
N#Cc1ccc(CSc2nnc(NC(=O)CCc3nc4ccccc4c(=O)[nH]3)s2)cc1	DNMT1 block 68 | DNMT1 inh conf inactive | DNMT1 interf inactive
CN(C)NC1=CC(=[N+]2CCCC2)CC(C)(C)C1	none
Cc1ccc(-c2nnc(SCC(=O)Nc3sc(C)c(C)c3C#N)n2C)cc1	DNMT1 block 52 | DNMT1 inh conf inactive | DNMT1 interf inactive
S=c1[nH]nc(-c2n[nH]c3c2CCC3)n1/N=C/C=C/c1ccco1	DNMT1 block 50.9 | DNMT1 inh conf inactive | DNMT1 interf inactive
CC(=O)[C@@]1(O)CC[C@H]2[C@@H]3C[C@H](C)C4=CC(=O)C=C[C@]4(C)[C@@]3(F)[C@@H](O)C[C@@]21C	DNMT1 block 80 | DNMT1 inh conf inactive | DNMT1 interf inactive
NC(Cc1ccc(F)cc1)c1csc(Nc2cc(Oc3ccccc3)ncn2)n1 (centres undefined)	none (no result: Scp1 inh)
COc1ccc(S(=O)(=O)N(C)C[C@H]2Oc3ncc(Br)cc3C(=O)N([C@@H](C)CO)C[C@@H]2C)cc1	none (no result: Scp1 inh)
CC(=O)C1CCC2C3CCC4=CC(=O)C=CC4(C)C3C(=O)CC12C (centres undefined)	none
CCS(=O)(=O)N1CCC(C(=O)Oc2ccc(C)c(C)c2)CC1	none
O=C(Cn1c2ccccc2c(=O)c2cc([N+](=O)[O-])ccc21)Nc1ccccc1Cl	DNMT1 block 56 | DNMT1 inh conf inactive | DNMT1 interf inactive
Cc1cc(NC(=O)CSc2cn(CCNC(=O)c3ccccc3)c3ccccc23)no1	DNMT1 block 71.8 | DNMT1 inh conf inactive | DNMT1 interf inactive
Cc1ccc(NC(=O)C(=O)NN)cc1	DNMT1 block 75 | DNMT1 inh conf inactive | DNMT1 interf inactive
C/C=C\C=C/C(=O)Nc1cccc(C2=NOC3(C2)C[C@@H](C(N)=O)N(C(=O)C2(C)CC2)C3)c1 (some centres undefined)	none
O=C1C(=O)c2c(ccc3ccccc23)-c2ccccc21	SUMO1 PPI mod 61, DNMT1 block 108, Scp1 inh 101 | Beacon interf DR inactive | DNMT1 inh conf inactive | DNMT1 interf inactive
CCOC(=O)c1c(C)[nH]c(C(=O)OCC(=O)Nc2ccc(OCC)cc2)c1C	DNMT1 block 69 | DNMT1 inh conf inactive | DNMT1 interf inactive
COc1cc(C=NNc2ccc(S(=O)(=O)Nc3ccccc3C(=O)O)cc2[N+](=O)[O-])ccc1O	none
CCCN1CCN(C(=O)c2ccc3[nH]c(C)c(C)c3c2)CC1	none (no result: Scp1 inh)
COCCCn1c(SCC(=O)N2CCOCC2)nc2cc(Cl)ccc2c1=O	none
Cc1ccc(Nc2nnc(SCc3nc4ccccc4c(=O)[nH]3)s2)cc1	DNMT1 block 66 | DNMT1 inh conf inactive | DNMT1 interf inactive
O=C(O)C/C(=C\c1cc(Cl)c2c(c1)OCO2)c1nc2ccccc2s1	DNMT1 block 53 | DNMT1 inh conf inactive | DNMT1 interf inactive
Cc1ccc(S(=O)(=O)N2[C@@H](c3ccc(C(C)(C)C)cc3)C(C(=O)O)=CC[C@H]2c2ccc(C(C)C)cc2)cc1	DNMT1 block 58 | Beacon interf DR inactive | DNMT1 inh conf 52 | DNMT1 interf inactive
